Source: ChEMBL document CHEMBL1811845, “Modulation of GABAA-receptors by honokiol and derivatives: subtype selectivity and structure-activity relationship” (J Med Chem, 2011)

What was measured:
[1] = Octanol-water partition coefficient, log P of the compound; type: physicochemical; conditions: read-out: logP
[2] = target: T1, Gamma-aminobutyric acid receptor subunit alpha-1/ beta-1 (Homo sapiens, UniProt P14867+P18505); assay: Modulation of GABA Aalpha1beta1 receptor expressed in Xenopus laevis oocytes assessed as potentiation of GABA-induced chloride current at holding potential -70 mV by two-microelectrode voltage clamp technique; type: cell-based, Oocyte
T1 sequence (P14867 whole entry): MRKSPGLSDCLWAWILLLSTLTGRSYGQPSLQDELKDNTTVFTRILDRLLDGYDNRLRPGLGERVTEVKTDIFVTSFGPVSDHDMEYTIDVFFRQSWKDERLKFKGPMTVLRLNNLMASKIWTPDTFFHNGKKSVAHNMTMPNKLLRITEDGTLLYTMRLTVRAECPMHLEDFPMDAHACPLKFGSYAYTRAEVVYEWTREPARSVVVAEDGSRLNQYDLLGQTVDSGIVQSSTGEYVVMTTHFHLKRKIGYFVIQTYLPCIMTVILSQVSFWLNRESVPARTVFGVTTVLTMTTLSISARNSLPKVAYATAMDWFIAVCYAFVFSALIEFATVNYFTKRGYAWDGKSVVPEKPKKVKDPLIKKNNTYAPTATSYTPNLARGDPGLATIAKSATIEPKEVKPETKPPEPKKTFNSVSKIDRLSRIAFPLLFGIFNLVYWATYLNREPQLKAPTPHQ
T1 sequence (P18505 whole entry): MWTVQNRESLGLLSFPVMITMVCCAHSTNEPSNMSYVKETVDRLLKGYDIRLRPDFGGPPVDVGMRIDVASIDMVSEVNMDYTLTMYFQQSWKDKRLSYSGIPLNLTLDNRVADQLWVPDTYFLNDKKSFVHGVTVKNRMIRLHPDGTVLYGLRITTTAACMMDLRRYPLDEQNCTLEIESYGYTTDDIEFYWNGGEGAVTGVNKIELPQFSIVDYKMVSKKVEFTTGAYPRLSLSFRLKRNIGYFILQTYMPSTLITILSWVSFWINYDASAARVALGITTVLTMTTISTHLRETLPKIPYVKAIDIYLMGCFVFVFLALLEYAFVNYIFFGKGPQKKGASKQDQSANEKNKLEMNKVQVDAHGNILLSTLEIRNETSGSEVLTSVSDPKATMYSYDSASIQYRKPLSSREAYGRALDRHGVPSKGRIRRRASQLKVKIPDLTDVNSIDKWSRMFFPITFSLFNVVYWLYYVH
Summary of the method: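 Stage V–VI Xenopus oocytes were injected with subunit cRNAs, with α1 and β1 mixed 3:1 for α1β1, and kept at +18 °C in modified ND96 at pH 7.4. Two-electrode voltage clamp was run at -70 mV and ambient temperature. Test GABA gave 3–7% of maximal current, set for each oocyte. Enhancement was (I(GABA+compound)/IGABA) − 1. EC50 came from a Hill fit. DMSO (max 0.3%) was matched in controls.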

[3] = target: T2, GABA-A receptor alpha-1/beta-3 (Homo sapiens, UniProt P14867+P28472); assay: Modulation of GABA Aalpha1beta3 receptor expressed in Xenopus laevis oocytes assessed as potentiation of GABA-induced chloride current at holding potential -70 mV by two-microelectrode voltage clamp technique; type: cell-based, Oocyte
T2 sequence (P14867 whole entry): T1 sequence (P14867 whole entry)
T2 sequence (P28472 whole entry): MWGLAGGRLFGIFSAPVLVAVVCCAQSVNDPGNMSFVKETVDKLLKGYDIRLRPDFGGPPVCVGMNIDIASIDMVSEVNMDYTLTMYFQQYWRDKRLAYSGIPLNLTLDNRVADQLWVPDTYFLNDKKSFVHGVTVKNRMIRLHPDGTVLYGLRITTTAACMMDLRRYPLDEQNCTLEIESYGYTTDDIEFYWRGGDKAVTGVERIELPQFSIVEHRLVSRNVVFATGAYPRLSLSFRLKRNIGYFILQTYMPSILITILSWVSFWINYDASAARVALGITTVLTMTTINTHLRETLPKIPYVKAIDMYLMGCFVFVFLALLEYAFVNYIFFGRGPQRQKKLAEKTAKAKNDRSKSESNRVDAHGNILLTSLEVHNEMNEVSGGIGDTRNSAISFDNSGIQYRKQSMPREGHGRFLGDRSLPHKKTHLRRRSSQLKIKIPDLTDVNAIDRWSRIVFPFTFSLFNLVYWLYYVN

[4] = target: Gamma-aminobutyric acid receptor subunit alpha-5/beta-2 (Homo sapiens) (UniProt P47870+P31644); assay: Modulation of GABA Aalpha5beta2 receptor expressed in Xenopus laevis oocytes assessed as potentiation of GABA-induced chloride current at holding potential -70 mV by two-microelectrode voltage clamp technique relative to GABA; type: cell-based; conditions: Oocyte
Summary of the method: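 Oocytes were injected with α1, α2, α3 or α5 plus β2 cRNA at a 1:1 ratio and stored at 18 °C in ND96, pH 7.4. Enhancement was (I(GABA+compound)/IGABA)−1, and concentration-response data were Hill-fitted for EC50 and nH. Matched DMSO was ≤0.3%.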

Oocyte = assay: Modulation of GABA alpha1beta2gamma2s receptor expressed in Xenopus laevis oocytes assessed as potentiation of GABA-induced chloride current at holding potential -70 mV at 10 uM by two-microelectrode voltage clamp technique in presence of 300 nM of Diazepam relative to GABA; type: cell-based

Q: For C=CCc1ccc(O)c(-c2ccc(O)c(CC=C)c2)c1 [HONOKIOL], which logP [1] is on record?
A: Its logP is 5.16.

Q: And the EC50 [2]?
A: Its EC50 is 57 µM.

Q: And the EC50 [3]?
A: Its EC50 is 59.6 µM.

Q: What about the Smax [4] of the same molecule?
A: Its Smax is 347%.

Q: And the Activity (Oocyte)?
A: Its Activity is 244%.
